Compounds with a hit are over-represented: about 9.4% of the library has one in this group of screens.
SKKanGAS inh – SKKanGAS growth inhibition; S. pyogenes SKKanGAS, kanamycin growth, BacTiter-Glo, 6 h; AID 1662; inhibition, % at 7.5 µM; 300,000 compounds, 1.3% hits;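 active = mean replicate score, as percent of positive control median, at least 50; inconclusive = mean below 50 but one replicate at or above 50; inactive = mean and every replicate below 50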;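 also: strain carries kanamycin resistance gene driven by streptokinase promoter and grows in 40 µg/ml kanamycin; loss of luminescence reflects streptokinase promoter inhibition or plain growth inhibition; 0% = median of DMSO wells and 100% = positive control at its reference dose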
Beta cell apopt – beta cell apoptosis inhibition; INS-1E cytokine-induced death, ATP luminescence, 48 h; percent of positive-control rescue, neutral wells zero; protection from apoptosis, % (no concentration beside the values); 300,000 compounds, 0.8% hits; AID 435005;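 active = Every replicate reaches about 75%, or at least half do and their mean reaches it too, limit read from the data; inconclusive = At least half of replicates reach the limit but their mean does not; inactive = Under half of replicates reach the limit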;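 also: 0% = cytokine-treated negative control wells and 100% = positive control rescue; higher means more ATP so stronger rescue from cytokine killing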
T cruzi inh – blocks replication of Trypanosoma cruzi; T. cruzi beta-gal in NIH3T3, luminescence, 90 h; inhibition, % (no concentration beside the values); 300,000 compounds, 1.4% hits;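 active = mean inhibition across valid replicates above about 55%, limit read from the data; inconclusive = mean below that limit but half or more replicates reach it; inactive = mean below it, under half of replicates reach it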;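 also: signal also drops with host cell toxicity which is not excluded here; 0% = plate median of DMSO wells and 100% = zero luminescence signal; higher percent means less beta-gal luminescence so fewer parasites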
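Test system: β-gal T. cruzi (Tulahuen C4) inside NIH/3T3 cells / Quantity: 5,000 cells/well / Measured by: luminescence from GalScreen with 0.05% NP40, read after 60 min / Medium: DMEM plus 2% FBS / Measure: parasite load inhibition, % / Reagent: Tulahuen C4 trypomastigotes, 5000/well / Schedule: co-culture of at least 90 h after 3 h attachment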
CSC inhib – blocks cancer stem cells; 300,000 compounds, 1.1% hits; cancer stem cell-like cells viability, luminescence; inhibition, % at 7.5 µM; AID 2717; in the data active = inhibition above about 75%; inconclusive = no clear call, values can overlap the other calls; tested in HMLE shEcad cells
Mdm2 MdmX PPI – human Mdm2/MdmX binding inhibition; AID 485346; SaOS-2 split-luciferase Mdm2/MdmX complementation, luminescence; O15151+Q00987; 330,000 compounds, 3% hits; inhibition, % at 8 µM;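 active = inhibition of at least 50% at 8 µM in the primary screen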
Target sequence (O15151 whole entry, looked up): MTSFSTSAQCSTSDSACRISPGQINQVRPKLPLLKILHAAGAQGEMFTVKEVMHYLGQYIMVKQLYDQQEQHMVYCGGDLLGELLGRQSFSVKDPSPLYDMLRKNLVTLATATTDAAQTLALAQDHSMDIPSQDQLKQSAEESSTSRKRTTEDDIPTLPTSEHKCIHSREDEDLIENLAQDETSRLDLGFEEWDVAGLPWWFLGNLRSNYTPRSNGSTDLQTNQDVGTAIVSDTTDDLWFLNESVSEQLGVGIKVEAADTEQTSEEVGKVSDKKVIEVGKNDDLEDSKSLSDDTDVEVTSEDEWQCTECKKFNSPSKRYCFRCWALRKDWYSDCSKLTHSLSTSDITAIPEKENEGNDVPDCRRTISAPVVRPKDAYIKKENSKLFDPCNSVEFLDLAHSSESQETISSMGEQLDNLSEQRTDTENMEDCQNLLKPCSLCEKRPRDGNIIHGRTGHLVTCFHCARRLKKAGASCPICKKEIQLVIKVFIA
Target sequence (Q00987 whole entry, looked up): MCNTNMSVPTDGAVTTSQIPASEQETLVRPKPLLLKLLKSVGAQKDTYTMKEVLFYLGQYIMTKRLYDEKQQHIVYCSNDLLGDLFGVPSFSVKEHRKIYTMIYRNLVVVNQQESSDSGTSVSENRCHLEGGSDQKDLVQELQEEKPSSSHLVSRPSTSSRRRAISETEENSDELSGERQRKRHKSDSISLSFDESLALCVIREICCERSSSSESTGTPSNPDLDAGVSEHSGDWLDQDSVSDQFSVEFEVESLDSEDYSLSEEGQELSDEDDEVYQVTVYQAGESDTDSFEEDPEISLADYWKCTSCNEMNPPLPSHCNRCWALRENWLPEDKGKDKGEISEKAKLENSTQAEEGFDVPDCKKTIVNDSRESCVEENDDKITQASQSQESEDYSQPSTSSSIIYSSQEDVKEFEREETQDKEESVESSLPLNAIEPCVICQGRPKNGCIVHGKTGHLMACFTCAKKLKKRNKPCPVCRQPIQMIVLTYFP
L major viab – Leishmania major promastigote growth inhibition. Leishmania major promastigotes, resazurin fluorescence viability. AID 1063. inhibition, % at 10 µM. 200,000 compounds, 9% hits; in the data active = inhibition above about 50%;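 also: promastigotes grown with compound for 44 hours at 28 °C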
The depositor's hits bear a star; u = inconclusive; x = not tested or not shown.

SMILES | SKKanGAS inh | Beta cell apopt | T cruzi inh | CSC inhib | Mdm2 MdmX PPI | L major viab
CN1CCN(c2ccc(Cl)cc2NC(=O)C2COc3ccccc3O2)CC1 (stereo unspecified) | -4 | 8 | 7 | x | 35 | 99*
Cn1cc(CN2CCN(CCO)CC2)c(-c2ccc(Oc3ccccc3)cc2)n1 | 2 | -2 | 20 | 36 | 6 | 51*
CC1(c2ccccc2)ON(c2ccccc2C(F)(F)F)C1=O (stereo unspecified) | x | -7 | x | 17 | 46 | x
O=C1c2ccccc2C(=O)N1CC(O)COc1ccccc1Cl (stereo unspecified) | 1 | x | -1 | -7 | 8 | x
COc1ccc(-c2sc3ccccc3c2C#Cc2cncn2C)cc1 | x | 7 | x | 138* | 38 | x
COc1ccccc1NC(=O)N(CCN1CCOCC1)Cc1cc2cc(C)cc(C)c2[nH]c1=O | -1 | -9 | 5 | -8 | 14 | 5
CS(=O)(=O)CCC(C(=O)OCc1ccc(Br)cc1)N1C(=O)c2ccccc2C1=O (stereo unspecified) | 1 | -6 | -12 | 1 | -9 | -8
COc1ccc(/C=N/NC(=O)c2ccc(COc3ccccc3Cl)o2)cc1 | -1 | 3 | -5 | 58 | 17 | -3
Cc1cc(C)c(S(=O)(=O)Nc2ccc(O)c(Sc3ncn[nH]3)c2)cc1C | 3 | -5 | -1 | x | 17 | x
O=C(NCc1cccnc1)/C(=C\c1ccc(-c2cccc(Cl)c2)o1)S(=O)(=O)c1ccccc1 | -6 | 104* | 36 | 101* | x | 100*
COc1ccc2c(c1)CC/C(=C\c1ccc(OC)c(Cn3cccn3)c1)C2=O | 8 | -1 | 39 | x | -13 | 98*
CN1/C(=C\C(=O)C[n+]2ccc(C(=O)c3ccccc3)cc2)C(C)(C)c2ccccc21 | 16 | 103* | 9 | 4 | 15 | 45
CCc1cc2c(COC(=O)c3cc(S(=O)(=O)N4CCOCC4)ccc3F)cc(=O)oc2cc1O | x | -6 | x | 16 | 31 | x
CC1(C)CC(O)(CCNCc2ccc3c(c2)OCO3)CCO1 (stereo unspecified) | 11 | 4 | 25 | -10 | 4 | 83*
O=C(Cn1c(=O)oc2ccccc21)Nc1ccc(Br)cc1 | -2 | 0 | -20 | -10 | 20 | x
O=C(c1ccccc1)C1CN(Cc2ccccc2)CCC1(O)c1ccccc1 (stereo unspecified) | -2 | -10 | -4 | 10 | -12 | 62*
Cc1onc(-c2c(F)cccc2Cl)c1C(=O)Nc1nc2c(s1)CCCC2 | 10 | 10 | 29 | -1 | 9 | 58*
COc1ccc(C(=O)Nc2ccc(N3CCCCC3)cc2)cc1Br | 4 | -3 | 28 | -18 | -5 | 52*
Oc1ccccc1/C=N/Nc1ccccc1 | -12 | 3 | -1 | 69 | -29 | 13
CCCC[n+]1ccn(C2=C([O-])c3ccccc3C(=O)/C2=N\S(=O)(=O)c2ccc(Cl)cc2)c1 | 61* | 114* | 10 | 27 | 34 | x
CCOc1ccc(C(=O)OCCN(CC)CC)cc1 | 0 | -15 | -11 | 1 | -11 | 8
CCOc1ccc(Cl)cc1S(=O)(=O)n1cnc2cc(C)c(C)cc21 | 52* | -4 | 16 | 13 | 41 | 12
Cc1cc(C(=O)N/N=C/c2ccc(-c3ccccc3Cl)o2)n[nH]1 | -6 | -4 | 62* | 22 | -4 | 11
N#Cc1ccc(COc2cccc3cccnc23)cc1 | 5 | -6 | -2 | -2 | 29 | x
O=C(C[n+]1cccc(CNC(=O)c2ccc(OC(F)F)cc2)c1)Nc1ccc(SC(F)F)cc1 | 13 | -3 | -1 | 17 | 9 | -2
SMILES | SKKanGAS inh | Beta cell apopt | T cruzi inh | CSC inhib | Mdm2 MdmX PPI | L major viab
Cc1onc(-c2c(F)cccc2Cl)c1C(=O)NCc1ccc2c(c1)OCO2 | 59* | -2 | 5 | -9 | 18 | x
Cn1c(-c2c(N)n(-c3ccccc3)c3nc4ccccc4nc23)nc2ccccc21 | -19 | -1 | 52 | 4 | x | 75*
CC(Oc1ccc(Cl)cc1Cl)C(=O)NCCN1CCOCC1 (stereo unspecified) | -1 | -6 | 1 | 7 | 11 | 79*
CNCc1c(OCc2ccccc2)ccc2ccccc12 | 3 | 6 | 18 | -6 | 30 | x
COC(=O)c1ccc(/C=N/N2CCN(Cc3ccc(C)cc3C)CC2)cc1 | -14 | -7 | -32 | -6 | 17 | 84*
COc1cc(C(=O)NC2CC(C)(C)CC(C)(C)C2)ccc1OC1CCN(C(C)=O)CC1 | 3 | -4 | -13 | -9 | 9 | x
CCOC(=O)CCC(=O)NNC(=O)COc1ccc(C(C)C)cc1Br | -3 | -4 | -4 | 14 | 5 | -8
COC(=O)Nc1nnc(-c2ccncc2)s1 | -6 | 3 | 0 | -3 | 25 | -2
COC(CNC(=O)c1ccc(N2CCc3ccccc32)c([N+](=O)[O-])c1)OC | -1 | 8 | -14 | -3 | 27 | 96*
CCOC(=O)c1c(-c2ccc(C)cc2)csc1NC(=O)CCN1CC(C)OC(C)C1 (stereo unspecified) | -3 | 4 | 13 | -1 | 21 | 98*
CCOC(=O)C1CCN(C(=O)c2sccc2Cl)CC1 | -6 | -3 | x | 13 | 5 | x
Cc1ccccc1COC(=O)c1cc([N+](=O)[O-])ccc1N1CCOCC1 | 2 | -2 | 26 | -4 | 33 | x
C/C(N)=C(/C#N)C(=O)CSc1cc(C)c2cc(C)cc(C)c2n1 | 4 | -4 | 62* | 22 | -27 | 18
CCCCN(C)C(=O)Cn1cnc2sc(C)c(S(=O)(=O)N3CCN(c4ccccc4OC)CC3)c2c1=O | 0 | -10 | 11 | -13 | 10 | x
O=S(=O)(N[C@H]1C[C@@H](NS(=O)(=O)OCC(Cl)(Cl)Cl)C2CCCCC21)OCC(Cl)(Cl)Cl (stereo partly specified) | 93* | 3 | -4 | 76* | x | x
FC(F)(F)c1ccccc1NC(=S)N1CCN(Cc2ccc3c(c2)OCO3)CC1 | 0 | 82* | -1 | x | -3 | 48
Cc1ccc(NC(=O)CSc2nn(-c3ccccc3)c(=S)s2)cc1S(=O)(=O)N(C)C | 3 | 0 | 27 | 18 | 15 | 77*
CCN(CC)S(=O)(=O)c1ccc(N2CCOCC2)c(NC(=O)CC23CC4CC(CC(Br)(C4)C2)C3)c1 | 8 | 1 | 14 | x | 19 | 51*
O=C(NCC(c1ccco1)N1CCN(c2ccc(F)cc2)CC1)OCc1ccccc1 (stereo unspecified) | 16 | 9 | 0 | 11 | -14 | 3
O=C(Cn1ncc(Cl)c(Cl)c1=O)NCC1CCCCC1 | x | -8 | x | 100* | x | 28
Cc1ccc2sc(NNC(=O)c3cc(-c4cccs4)nc4ccccc34)nc2c1C | 90* | x | 43 | 38 | x | 2
O=C(COC(=O)/C=C/c1cccc(Br)c1)Nc1cccc(S(=O)(=O)NC2=NCCC2)c1 | x | x | x | x | 13 | x
